Blank lines part the entries; values can stand above or below the compound they belong to. Calls of active or inactive are those of the source. The calls are words filed in the database; no cut-off is given here.
Experiments:
Ramos [1] = assay: Antitumor activity against human Ramos cells xenografted in CB17 SCID mouse assessed as reduction in tumor growth rate at 75 ug/kg, iv dosed as qdx5 regime starting 7 days post xenograft; format: functional, organism-based
Method in brief: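 Female CB 17 SCID mice, five weeks old, were given Ramos cells subcutaneously under the right shoulder (5 × 10⁶ cells/mouse in 0.1 mL serum-free medium). Tumors grew 7 days to about 100 mm³. Mice were randomized, six per group. Dosing was 75 μg/kg (drug basis) qd ×5, given intravenously, with phosphate-buffered saline as vehicle control. Tumors were measured in three dimensions twice weekly, with volume = ½(l×w×h); body weight was also taken twice weekly.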

[2] = Prodrug activation assessed as enzyme-mediated compound dephosphorylation in presence of human semen prostatic acid phosphatase P1649 at pH 7.4 by HPLC; settings: isolated protein
[3] = Prodrug activation assessed as enzyme-mediated compound dephosphorylation in presence of bovine alkaline phosphatase P8361 at pH 7.4 by HPLC; settings: cattle, isolated protein
[4] = Prodrug activation assessed as enzyme-mediated compound dephosphorylation in presence of bovine intestinal mucosa alkaline phosphatase P7640 at pH 7.4 by HPLC; settings: cattle, isolated protein
[5] = Prodrug activation assessed as enzyme-mediated compound dephosphorylation in presence of bovine kidney alkaline phosphatase P4653 at pH 7.4 by HPLC; settings: cattle, isolated protein
[6] = Prodrug activation assessed as enzyme-mediated compound dephosphorylation in presence of bovine liver alkaline phosphatase P7034 at pH 7.4 by HPLC; settings: cattle, isolated protein
[7] = Prodrug activation assessed as enzyme-mediated compound dephosphorylation in presence of calf intestine alkaline phosphatase P7923 at pH 7.4 by HPLC; settings: cattle, isolated protein
[8] = Prodrug activation assessed as enzyme-mediated compound dephosphorylation in presence of canine intestine alkaline phosphatase P8639 at pH 7.4 by HPLC; settings: dog, isolated protein
[9] = Prodrug activation assessed as enzyme-mediated compound dephosphorylation in presence of porcine intestine mucosa alkaline phosphatase P4002 at pH 7.4 by HPLC; settings: pig, isolated protein
[10] = Prodrug activation assessed as enzyme-mediated compound dephosphorylation in presence of porcine kidney alkaline phosphatase P4439 at pH 7.4 by HPLC; settings: pig, isolated protein
[11] = Prodrug activation assessed as enzyme-mediated compound dephosphorylation in presence of rabbit intestine alkaline phosphatase P2256 at pH 7.4 by HPLC; settings: isolated protein
[12] = Prodrug activation assessed as enzyme-mediated compound dephosphorylation in presence of human placenta alkaline phosphatase from P3895 at pH 7.4 by HPLC; settings: isolated protein
[13] = Prodrug activation assessed as enzyme-mediated compound dephosphorylation in presence of calf intestine mucosa alkaline phosphatase P79390 at pH 7.4 by HPLC; settings: cattle, isolated protein
[14] = Solubility in water at 1.5 mg sonicated for 45 mins followed by centrifugation for 45 mins by UV/Vis spectroscopy; format: physicochemical; settings: 0.75 h
Method in brief: (§1)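 Solid compound (~1.5 mg) in the stated solvent was sonicated 45 min, then centrifuged at 1400g for 45 min. The supernatant concentration was read by UV/vis at 340 nm, using ε = 41500 M⁻¹ cm⁻¹ for the free phenols and 34500 M⁻¹ cm⁻¹ for the phosphate prodrugs (pH 7.0 values).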

[15] = Solubility in toluene at 1.5 mg sonicated for 45 mins followed by centrifugation for 45 mins by UV/Vis spectroscopy; format: physicochemical; settings: 0.75 h; method in brief: as §1
[16] = Solubility in ethyl acetate at 1.5 mg sonicated for 45 mins followed by centrifugation for 45 mins by UV/Vis spectroscopy; format: physicochemical; settings: 0.75 h; method in brief: as §1
[17] = Solubility in hexane at 1.5 mg sonicated for 45 mins followed by centrifugation for 45 mins by UV/Vis spectroscopy; format: physicochemical; settings: 0.75 h; method in brief: as §1
[18] = Solubility in chloroform at 1.5 mg sonicated for 45 mins followed by centrifugation for 45 mins by UV/Vis spectroscopy; format: physicochemical; settings: 0.75 h; method in brief: as §1
[19] = Solubility in dichloromethane at 1.5 mg sonicated for 45 mins followed by centrifugation for 45 mins by UV/Vis spectroscopy; format: physicochemical; settings: 0.75 h
[20] = Solubility in ethanol at 1.5 mg sonicated for 45 mins followed by centrifugation for 45 mins by UV/Vis spectroscopy; format: physicochemical; settings: 0.75 h; method in brief: as §1
[21] = Solubility in methanol at 1.5 mg sonicated for 45 mins followed by centrifugation for 45 mins by UV/Vis spectroscopy; format: physicochemical; settings: 0.75 h; method in brief: as §1
[22] = Solubility in DMSO at 1.5 mg sonicated for 45 mins followed by centrifugation for 45 mins by UV/Vis spectroscopy; format: physicochemical; settings: 0.75 h; method in brief: as §1
[23] = Solubility in DMA at 1.5 mg sonicated for 45 mins followed by centrifugation for 45 mins by UV/Vis spectroscopy; format: physicochemical; settings: 0.75 h; method in brief: as §1
[24] = Solubility in DMF at 1.5 mg sonicated for 45 mins followed by centrifugation for 45 mins by UV/Vis spectroscopy; format: physicochemical; settings: 0.75 h; method in brief: as §1
[25] = Solubility in water containing 5% THF at 1.5 mg sonicated for 45 mins followed by centrifugation for 45 mins by UV/Vis spectroscopy; format: physicochemical; settings: 0.75 h
[26] = Solubility in water containing 5% acetone at 1.5 mg sonicated for 45 mins followed by centrifugation for 45 mins by UV/Vis spectroscopy; format: physicochemical; settings: 0.75 h
[27] = Solubility in water containing 5% dioxane at 1.5 mg sonicated for 45 mins followed by centrifugation for 45 mins by UV/Vis spectroscopy; format: physicochemical; settings: 0.75 h
[28] = Solubility in water containing 5% DMSO at 1.5 mg sonicated for 45 mins followed by centrifugation for 45 mins by UV/Vis spectroscopy; format: physicochemical; settings: 0.75 h
[29] = Solubility in water containing 5% DMA at 1.5 mg sonicated for 45 mins followed by centrifugation for 45 mins by UV/Vis spectroscopy; format: physicochemical; settings: 0.75 h
[30] = Solubility in water containing 5% DMF at 1.5 mg sonicated for 45 mins followed by centrifugation for 45 mins by UV/Vis spectroscopy; format: physicochemical; settings: 0.75 h
[31] = Stability of the compound in 5 % DMA assessed as cyclopropyl ring formation incubated for 1 yr at room temperature at pH 7 by HPLC analysis; format: physicochemical; settings: buffer, pH 7, 8766 h
Method in brief: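 Phosphate prodrug is stored for one year at room temperature in phosphate buffer containing 5% DMA at pH ~7. Conversion to the ring-closed cyclopropyl form is monitored by HPLC.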

[32] = Prodrug activation assessed as enzyme-mediated compound dephosphorylation in presence of wheat germ acid phosphatase Sigma P3627 at pH 7.4 by HPLC; settings: isolated protein
[33] = Prodrug activation assessed as enzyme-mediated compound dephosphorylation in presence of bovine semen prostatic acid phosphatase P3147 at pH 7.4 by HPLC; settings: cattle, isolated protein
Ramos [34] = assay: Cytotoxicity against human Ramos cells assessed as cell survival after 72 hrs by clonogenic assay; format: functional, cell-based
Method in brief: (§2)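 Cells were kept in RPMI 1640 with 10% heat-inactivated FBS at 37 °C and 6% CO₂. They were plated at 1000–5000 cells/well and exposed to 0–3 nM test agent for 72 h. Medium was then replaced and colonies grew for 7–10 days in total after plating. Colonies were fixed and stained with 0.2% crystal violet in 10% formalin/PBS, then counted. Surviving fraction = colonies in treated wells / colonies in control wells; IC₅₀ was taken from this.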

[35] = Cytotoxicity against human NAMALWA cells assessed as cell survival after 72 hrs by clonogenic assay; format: functional, cell-based; settings: NAMALVA; method in brief: as §2
HL-60 = assay: Cytotoxicity against human HL60 cells assessed as cell survival after 72 hrs by clonogenic assay; format: functional, cell-based; settings: HL-60, 72 h; method in brief: as §2

SMILES: CC(C)(S)CCC(=O)Nc1ccc2[nH]c(C(=O)Nc3ccc4[nH]c(C(=O)N5C[C@@H](CCl)c6c5cc(OP(=O)(O)O)c5ccccc65)cc4c3)cc2c1
Activity (Ramos [1]): inactive
Drug metabolism [2]: Active
Drug metabolism [3]: Active
Drug metabolism [4]: Active
Drug metabolism [5]: Active
Drug metabolism [6]: Active
Drug metabolism [7]: Active
Drug metabolism [8]: Active
Drug metabolism [9]: Active
Drug metabolism [10]: Active
Drug metabolism [11]: Active
Drug metabolism [12]: Active
Drug metabolism [13]: Active
solubility [14]: Insoluble
solubility [15]: Insoluble
solubility [16]: Insoluble
solubility [17]: Insoluble
solubility [18]: Insoluble
solubility [19]: Insoluble
solubility [20]: Insoluble
solubility [21]: Insoluble
solubility [22]: soluble
solubility [23]: soluble
solubility [24]: soluble
solubility [25]: soluble
solubility [26]: soluble
solubility [27]: soluble
solubility [28]: soluble
solubility [29]: soluble
solubility [30]: soluble
Drug degradation [31]: 3%
Drug metabolism [32]: Active
Drug metabolism [33]: Active

SMILES: CSSCCC(=O)Nc1ccc2[nH]c(C(=O)Nc3ccc4[nH]c(C(=O)N5C[C@H]6CC67C5=CC(=O)c5ccccc57)cc4c3)cc2c1 (stereo partly specified)
IC50 (Ramos [34]): 0.015 nM
IC50 [35]: 0.012 nM
IC50 (HL-60): 0.012 nM

SMILES: O=C(CCS)Nc1ccc2[nH]c(C(=O)Nc3ccc4[nH]c(C(=O)N5C[C@@H](CCl)c6c5cc(OP(=O)(O)O)c5ccccc65)cc4c3)cc2c1
Activity (Ramos [1]): inactive
Drug metabolism [2]: Active
Drug metabolism [3]: Active
Drug metabolism [4]: Active
Drug metabolism [5]: Active
Drug metabolism [6]: Active
Drug metabolism [7]: Active
Drug metabolism [8]: Active
Drug metabolism [9]: Active
Drug metabolism [10]: Active
Drug metabolism [11]: Active
Drug metabolism [12]: Active
Drug metabolism [13]: Active
solubility [14]: Insoluble
solubility [15]: Insoluble
solubility [16]: Insoluble
solubility [17]: Insoluble
solubility [18]: Insoluble
solubility [19]: Insoluble
solubility [20]: Insoluble
solubility [21]: Insoluble
solubility [22]: soluble
solubility [23]: soluble
solubility [24]: soluble
solubility [25]: soluble
solubility [26]: soluble
solubility [27]: soluble
solubility [28]: soluble
solubility [29]: soluble
solubility [30]: soluble
Drug degradation [31]: 3%
Drug metabolism [32]: Active
Drug metabolism [33]: Active

SMILES: Nc1ccc2[nH]c(C(=O)Nc3ccc4[nH]c(C(=O)N5C[C@@H](CCl)c6c5cc(O)c5ccccc65)cc4c3)cc2c1
IC50 [35]: 0.005 nM
IC50 (HL-60): 0.03 nM

SMILES: O=C(Nc1ccc2[nH]c(C(=O)N3C[C@@H](CCl)c4c3cc(O)c3ccccc43)cc2c1)c1cc2cc([N+](=O)[O-])ccc2[nH]1
IC50 [35]: 0.005 nM
IC50 (HL-60): 0.007 nM

Second part, led by results:

solubility [14]: Insoluble
solubility [15]: Insoluble
solubility [16]: Insoluble
solubility [17]: Insoluble
solubility [18]: Insoluble
solubility [19]: Insoluble
solubility [20]: Insoluble
solubility [21]: Insoluble
solubility [22]: soluble
solubility [23]: soluble
solubility [24]: soluble
SMILES: O=C(CCSSc1ccccn1)Nc1ccc2[nH]c(C(=O)Nc3ccc4[nH]c(C(=O)N5C[C@@H](CCl)c6c5cc(O)c5ccccc65)cc4c3)cc2c1
IC50 (Ramos [34]): 0.05 nM
IC50 [35]: 0.09 nM
IC50 (HL-60): 0.05 nM

solubility [14]: Insoluble
solubility [15]: Insoluble
solubility [16]: Insoluble
solubility [17]: Insoluble
solubility [18]: Insoluble
solubility [19]: Insoluble
solubility [20]: Insoluble
solubility [21]: Insoluble
solubility [22]: soluble
solubility [23]: soluble
solubility [24]: soluble
SMILES: CC(=O)SCCC(=O)Nc1ccc2[nH]c(C(=O)Nc3ccc4[nH]c(C(=O)N5C[C@@H](CCl)c6c5cc(O)c5ccccc65)cc4c3)cc2c1
IC50 (Ramos [34]): 0.047 nM
IC50 [35]: 0.02 nM
IC50 (HL-60): 0.045 nM
